Shown are actives, neighbours in structure and some others; about 3.3% of the full set was active somewhere.
ATG4B inh = ATG4B protease inhibitors, primary screen, biochemical, fluorescence, uHTS; ATG4B cleavage of LC3-PLA2, NBD-HPC fluorescence, 1 h; Cysteine protease ATG4B (Homo sapiens), Q9Y4P1; AID 504462, 2011; 340,000 compounds, 0.51% hits; inhibition, % at 8.33 µM; in the data active means inhibition above about 40%
Myeloid diff 2 = induction of myeloid progenitor differentiation, primary screen, cell-based, flow cytometry, MLPCN library | ER-HoxA9 myeloid progenitors, lysozyme-GFP differentiation | calls only at 10 µM | 360,000 compounds, 1% hits | AID 624256, 2012;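 active means normalized GFP-positive differentiation at or above the plate's own cutoff, the solvent-only control mean plus 3 SD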;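 further: cells exposed to compound for four days before flow analysis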
ABCB6 inh MLPCN = ABCB6 transporter inhibitors, primary screen, K562-ABCB6 cells, flow cytometry, MLPCN library. K562-ABCB6 porphyrin accumulation, 1 h; stronger effect = lower value. fluorescence ratio to DMSO, % at 10 µM. ATP-binding cassette sub-family B member 6 (Homo sapiens), Q9NP58. AID 602162, 2011. 360,000 compounds, 0.19% hits;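 active means fluorescence ratio to DMSO below 75%, the collection mean minus 3 SD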;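 further: signal is porphyrin accumulated inside mitochondria; lower ratio means ABCB6 inhibition with less porphyrin fluorescence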
Exocytosis inh = LAMP-1 surface exposure blockers, TALL-104 cells – cell-based, flow cytometry, MLPCN library, primary screen. inhibition, % at 10 µM. 360,000 compounds, 0.66% hits. TALL-104 LAMP-1 surface exposure; cells stimulated with thapsigargin and PMA;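 active means inhibition above about 55%, limit read from the data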
Arr AP2 block = inhibitors of beta-arrestin/AP2 binding, primary screen, biochemical, GPCR trafficking, flow cytometry; FITC-arrestin peptide / GST-AP2 beads; AP2 beta2 appendage carries R879A mutation; 340,000 compounds, 0.31% hits; beta-arrestin 1 C-terminal peptide binding to AP2 beta2-adaptin appendage (human); inhibition, % at 10 µM;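 active means inhibition above a set limit, near 3 SD of compounds lacking own fluorescence, cut at about 54% in these data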
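Assay system: GST-AP2 R879A bound to glutathione beads, E. coli-expressed; Medium: PBS with 0.05% Tween 20 and 0.1% BSA; Also added: fluorescein-tagged arrestin peptide at 50 nM final; Timing: 12 min plus 1 h, RT; Measured by: flow cytometry, FL1 (488/535 nm); Evaluation: percent drop in bead-associated FITC signal.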
CendR NRP1 mod = modulators of CendR peptide binding to NRP-1, primary screen, biochemical, fluorescence polarization, uHTS | Neuropilin-1 (Homo sapiens), O14786 | FAM-RPARPAR peptide binding to NRP-1 | inhibition, % at 25 µM | 360,000 compounds, 0.85% hits | AID 602438, 2012;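 active means inhibition or corrected inhibition above about 18%, plus a signal ratio from 0.5 to 1.5, limit read from the data, passing the limit was not always enough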
Target sequence (O14786 whole entry, looked up): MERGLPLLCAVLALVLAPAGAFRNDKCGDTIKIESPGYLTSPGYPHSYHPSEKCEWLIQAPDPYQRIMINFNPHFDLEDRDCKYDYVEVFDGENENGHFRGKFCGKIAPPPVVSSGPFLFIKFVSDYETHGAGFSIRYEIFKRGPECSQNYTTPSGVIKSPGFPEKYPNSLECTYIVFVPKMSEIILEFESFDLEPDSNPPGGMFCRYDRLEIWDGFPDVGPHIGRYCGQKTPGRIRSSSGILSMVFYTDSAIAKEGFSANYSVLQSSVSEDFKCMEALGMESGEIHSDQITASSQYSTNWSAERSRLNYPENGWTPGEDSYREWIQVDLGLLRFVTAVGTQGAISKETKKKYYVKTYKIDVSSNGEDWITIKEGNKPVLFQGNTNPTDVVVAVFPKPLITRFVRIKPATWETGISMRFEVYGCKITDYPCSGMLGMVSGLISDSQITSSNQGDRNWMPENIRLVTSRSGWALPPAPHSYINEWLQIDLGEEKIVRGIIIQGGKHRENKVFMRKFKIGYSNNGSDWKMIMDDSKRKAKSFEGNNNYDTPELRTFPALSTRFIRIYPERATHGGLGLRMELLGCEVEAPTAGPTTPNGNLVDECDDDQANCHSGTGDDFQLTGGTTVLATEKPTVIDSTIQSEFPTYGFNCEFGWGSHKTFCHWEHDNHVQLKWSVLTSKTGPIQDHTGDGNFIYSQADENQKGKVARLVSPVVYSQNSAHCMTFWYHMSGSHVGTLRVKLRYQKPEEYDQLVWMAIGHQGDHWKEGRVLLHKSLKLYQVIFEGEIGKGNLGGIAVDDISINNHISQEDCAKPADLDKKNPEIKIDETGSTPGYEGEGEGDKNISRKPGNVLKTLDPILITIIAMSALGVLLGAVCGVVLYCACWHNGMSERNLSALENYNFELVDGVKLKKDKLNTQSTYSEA
Myeloid diff CP1 = inducers of myeloid progenitor differentiation, confirmation, cell-based, GFP/Mac1 flow cytometry, cherry pick 01; ER-HoxA9 myeloid progenitors, GFP/Mac1 double-positive flow; calls only; shares compounds with Myeloid diff 2; 2,300 compounds, 2% hits;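 active means share of green or green-and-red cells above 9 and 9% in run 1 or 4 and 3% in run 2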
GFP autofluor = flagged as fluorescent in myeloid differentiation counter-screen; fluorescence response, % (test concentration not listed); shares compounds with Myeloid diff 2; AID 651707; ER-HoxA9 myeloid progenitors, no estrogen, GFP autofluorescence flow cytometry; vehicle wells 0%, positive control 100%; 2,300 compounds, 7.4% hits;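 active means over 5% cells positive for green fluorescent reporter, or over 2% positive for both it and APC stain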
A number is an active result; i = inactive; nt = no result given; + = active, no number.

SMILES	ATG4B inh	Myeloid diff 2	ABCB6 inh MLPCN	Exocytosis inh	Arr AP2 block	CendR NRP1 mod	Myeloid diff CP1	GFP autofluor
Cc1ccc(NC(=O)c2cc(N3C(=O)C4CC=CCC4C3=O)ccc2N2CCCCC2)cc1 (centres undefined)	i	i	i	i	i	i	nt	nt
NC(N)=NC(N)=Nc1ccc(SC(F)(F)F)cc1	i	i	i	i	i	i	nt	nt
Cc1ccc(C(C)NC(=S)NCc2ccc(F)cc2)cc1C (centres undefined)	i	i	i	i	i	i	nt	nt
COc1cc(OC)cc(C(=O)Nc2ccccc2C(=O)NC2CC2)c1	i	i	i	i	i	i	nt	nt
Cc1ccc(NC2=CC(=O)C(=O)c3ccccc32)c(C)c1	i	+	i	i	i	i	i	3.1
Cc1noc(C)c1S(=O)(=O)N(C)C[C@H]1Oc2c(cccc2N(C)C)C(=O)N([C@H](C)CO)C[C@@H]1C	i	i	i	i	i	i	nt	nt
Cc1cccc(C(C(C(=O)c2ccccc2)N2CCOCC2)N2CCOCC2)c1 (centres undefined)	i	i	i	i	i	i	nt	nt
Cc1nc(SCC(=O)Nc2ccccc2C(F)(F)F)c2c(=O)n(C)c(=O)n(C)c2n1	i	+	i	i	i	i	i	i
Cc1cccc(NC(=S)NCC23C=CC(O2)C2C(=O)N(c4ccc(Cl)cc4)C(=O)C23)c1 (centres undefined)	i	+	i	i	i	i	i	i
CCOC(=O)C1=C(c2ccccc2)Nc2ncnn2C1c1ccc(C(=O)O)cc1 (centres undefined)	i	i	i	i	i	i	nt	nt
COc1cccc(C(=O)Nc2ncc3c(n2)CC(c2ccc(OC)cc2OC)CC3=O)c1 (centres undefined)	i	i	i	i	i	i	i	i
O=C(c1cc(-c2ccccc2)nc2ccccc12)N1CCN(c2ccccn2)CC1	i	i	i	i	i	i	nt	nt
Fc1ccc2nc(C3CCCCN3Cc3nc(CC4CC4)no3)[nH]c2c1 (centres undefined)	i	i	i	i	i	i	i	i
Cc1ccc(C)c(S(=O)(=O)N2CCN(CC(=O)N3CCc4ccccc4C3)CC2)c1	i	i	i	i	i	i	nt	nt
COc1ccc(-n2c(N)c(C(=O)NCC3CCCO3)sc2=S)cc1 (centres undefined)	i	+	i	i	nt	i	i	i
CC[N+](C)(CC)CCC(c1ccccc1)C1CCCCC1 (centres undefined)	i	i	i	i	i	i	i	i
Cc1cc2nnc(SCC(=O)N(C)C3CCS(=O)(=O)C3)n2c2ccccc12 (centres undefined)	i	i	i	i	i	i	nt	nt
CCCCCCCCNC(=S)NCCN1CCCCC1	i	i	i	i	i	i	i	i
COCCN(C(=O)Cc1cccs1)C(C(=O)NCc1ccc(OC)cc1)c1ccc(C)cc1 (centres undefined)	i	i	i	i	i	i	nt	nt
CC1CCN(c2ccc3c(c2)S(=O)(=O)c2cccc(C(=O)NC4CCCCC4)c2C3=O)CC1	i	+	i	i	i	i	i	i
O=C(COC(=O)c1cnc(Cl)c(Cl)c1)Nc1ccc(S(=O)(=O)N2CCCC2)cc1	i	i	i	i	i	i	nt	nt
Cc1ccccc1NC(=O)c1sc2nc[nH]c(=O)c2c1C	i	i	i	i	i	i	i	i
COc1ccccc1Nc1ccc(N)cc1	i	i	i	i	i	i	nt	nt
CN(C(=O)COc1ncnc2sccc12)C1CCCCC1	i	i	i	i	i	i	nt	nt
FC(F)Oc1ccc(NC(=S)NCCc2ccccn2)cc1	i	i	i	i	i	i	nt	nt

Source: PubChem BioAssay (several laboratories)
